Measured values taken from ChEMBL document CHEMBL1671727, “Expression, purification, and characterization of Aspergillus fumigatus sterol 14-alpha demethylase (CYP51) isoenzymes A and B” (Antimicrob Agents Chemother, 2010).
The source made the active and inactive calls. The calls are words filed in the database; no cut-off is given here.

Tests used:
[1] = target: T1, 14-alpha sterol demethylase (Neosartorya fumigata (Aspergillus fumigatus)) (UniProt Q96W81); experiment: Binding affinity to Aspergillus fumigatus AF293 sterol 14-alpha demethylase isoenzyme B expressed in Escherichia coli assessed as spectral dissociation constant
T1 sequence (whole entry): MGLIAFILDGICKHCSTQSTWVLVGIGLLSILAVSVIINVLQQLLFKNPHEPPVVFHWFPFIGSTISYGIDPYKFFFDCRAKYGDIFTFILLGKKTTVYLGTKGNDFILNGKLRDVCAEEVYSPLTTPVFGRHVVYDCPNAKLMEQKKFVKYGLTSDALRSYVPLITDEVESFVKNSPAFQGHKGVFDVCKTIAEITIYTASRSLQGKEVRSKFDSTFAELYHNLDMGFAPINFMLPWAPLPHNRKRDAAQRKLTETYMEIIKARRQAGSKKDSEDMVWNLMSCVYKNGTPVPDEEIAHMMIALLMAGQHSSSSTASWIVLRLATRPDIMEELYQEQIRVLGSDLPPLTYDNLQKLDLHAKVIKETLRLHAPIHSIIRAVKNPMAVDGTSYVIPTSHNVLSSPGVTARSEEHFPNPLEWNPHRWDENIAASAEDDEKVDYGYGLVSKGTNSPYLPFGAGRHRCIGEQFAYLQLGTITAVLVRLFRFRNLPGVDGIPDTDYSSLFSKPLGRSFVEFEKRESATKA
Procedure, shortened: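 His-tagged CYP51 (Af293 sequence, codon-optimised, E. coli-expressed), cholate-solubilised and Ni-NTA purified, at 1 μM in 0.1 M Tris-HCl pH 8.1 with 25% glycerol. Azole (0.05 mg/ml DMSO stock) titrated in split 4.5 mm cuvettes, with DMSO added to the reference. Difference spectra were read at 500–350 nm. Peak-to-trough change was plotted against concentration. Kd came from Morrison (tight binding), Michaelis-Menten or Hill fits.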

[2] = target: T1, 14-alpha sterol demethylase (Neosartorya fumigata (Aspergillus fumigatus)); experiment: Binding affinity to 1 uM recombinant Aspergillus fumigatus AF293 sterol 14-alpha demethylase isoenzyme B from Escherichia coli membrane suspension assessed as spectral dissociation constant
[3] = target: T1, 14-alpha sterol demethylase (Neosartorya fumigata (Aspergillus fumigatus)); experiment: Binding affinity to Aspergillus fumigatus AF293 sterol 14-alpha demethylase isoenzyme B expressed in Escherichia coli assessed as generation of type I difference spectrum at 4.8 uM

C=C(CC[C@@H](C)[C@H]1CC[C@@]2(C)C3=C(CC[C@]12C)[C@@]1(C)CC[C@H](C)C(C)(C)C1CC3)C(C)C (stereo not given in full)
Ks [1]: 22.6 µM | Ks [2]: 4.1 µM | Activity [3]: Active

CC(C)=CCC[C@@H](C)[C@H]1CC[C@@]2(C)C3=C(CC[C@]12C)[C@@]1(C)CC[C@H](O)C(C)(C)[C@@H]1CC3
Ks [1]: 8.6 µM | Ks [2]: 3.1 µM
